Values after ≈ are worked out from the molar mass of the structure shown.
Tests used:
Format in all cases: functional
[1] = tested on: Trichophyton mentagrophytes; experiment: Antifungal activity against Trichophyton mentagrophytes at 35 degC after 48 hrs by broth dilution method
Summary of the method: (§1)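 Fungal MIC by broth dilution. Two-fold serial dilutions of compound in nutrient broth were inoculated with about 1.6 × 10⁴–6 × 10⁴ c.f.u./ml. Incubation was 48 h at 35 °C. MIC was the lowest concentration arresting fungal growth.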

Escherichia coli [2] = experiment: Antibacterial activity against Escherichia coli ATCC 25922 at 37 degC after 24 hrs by broth dilution method; settings: ATCC 25922, 24 h
Summary of the method: (§2)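 Broth dilution MIC. Nutrient broth held two-fold serial dilutions of compound and was inoculated with about 5 × 10⁵ c.f.u. of actively dividing bacteria. Cultures ran 24 h at 37 °C, with growth checked visually and spectrophotometrically. MIC was the lowest concentration arresting growth. Ciprofloxacin was the standard.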

Pseudomonas aeruginosa [3] = experiment: Antibacterial activity against Pseudomonas aeruginosa ATCC 27853 at 37 degC after 24 hrs by disc diffusion method
Summary of the method: (§3)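 Disc diffusion on nutrient agar. Plates were spread with 1–2 × […] c.f.u./ml inoculum (0.5 McFarland). Sterile 6.25 mm filter-paper discs were soaked in a known concentration of compound and placed on the agar. Plates were inverted and incubated 24 h at 37 °C. Inhibition zones (mm) were read against solvent and growth controls, with ciprofloxacin as reference.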

Klebsiella pneumoniae [4] = experiment: Antibacterial activity against Klebsiella pneumoniae ATCC 25922 at 35 degC after 18 to 24 hrs; settings: recultured, in the assay text read “Klebsiella pneumoniae (recultured)” for “Klebsiella pneumoniae ATCC 25922”
Summary of the method: (§4)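 Bactericidal endpoint (MBC) taken from the broth-dilution MIC tubes. 0.1 ml from each tube was spread on agar plates and c.f.u. counted after 18–24 h. MBC was the lowest concentration completely killing the bacteria.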

Candida albicans [5] = experiment: Antifungal activity against Candida albicans at 35 degC after 48 hrs
Summary of the method: (§5)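 Fungicidal endpoint (MFC). 0.1 ml from each broth-dilution tube was spread on agar plates and c.f.u. counted after 48 h at 35 °C. MFC was the lowest concentration killing 99.9% of the inoculum.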

Aspergillus fumigatus [6] = experiment: Antifungal activity against Aspergillus fumigatus at 37 degC after 3 to 4 days by agar […] method
Summary of the method: (§6)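 Agar well diffusion for fungi, compounds in DMSO. Sabouraud agar was adjusted to pH 5.7 and lawned with a saline spore suspension (a loopful in 3 ml). Plates were dried 1 h at 37 °C, then wells were punched. Incubation was 3–4 days at 37 °C, with controls in triplicate. Inhibition zones were measured against controls, with griseofulvin as standard.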

Aspergillus fumigatus [7] = experiment: Antifungal activity against Aspergillus fumigatus at 35 degC after 48 hrs; summary of the method: as §5
Aspergillus fumigatus [8] = experiment: Antifungal activity against Aspergillus fumigatus at 35 degC after 48 hrs by broth dilution method; summary of the method: as §1
Candida albicans [9] = experiment: Antifungal activity against Candida albicans at 37 degC after 3 to 4 days by agar dilution method; summary of the method: as §6
Staphylococcus aureus [10] = experiment: Antibacterial activity against Staphylococcus aureus ATCC 25923 at 37 degC after 24 hrs by broth dilution method; settings: ATCC 25923, 24 h; summary of the method: as §2
Talaromyces marneffei [11] = experiment: Antifungal activity against Penicillium marneffei at 37 degC after 3 to 4 days by agar […] method; summary of the method: as §6
Candida albicans [12] = experiment: Antifungal activity against Candida albicans at 35 degC after 48 hrs by broth dilution method; summary of the method: as §1
Pseudomonas aeruginosa [13] = experiment: Antibacterial activity against Pseudomonas aeruginosa ATCC 27853 at 35 degC after 18 to 24 hrs; summary of the method: as §4
Escherichia coli [14] = experiment: Antibacterial activity against Escherichia coli ATCC 25922 at 35 degC after 18 to 24 hrs; summary of the method: as §4
Pseudomonas aeruginosa [15] = experiment: Antibacterial activity against Pseudomonas aeruginosa ATCC 27853 at 37 degC after 24 hrs by broth dilution method; settings: ATCC 27853, 24 h; summary of the method: as §2
[16] = tested on: Trichophyton mentagrophytes; experiment: Antifungal activity against Trichophyton mentagrophytes at 35 degC after 48 hrs; summary of the method: as §5
Klebsiella pneumoniae [17] = experiment: Antibacterial activity against Klebsiella pneumoniae ATCC 25922 at 37 degC after 24 hrs by broth dilution method; settings: recultured, in the assay text read “Klebsiella pneumoniae (recultured)” for “Klebsiella pneumoniae ATCC 25922”; summary of the method: as §2
Staphylococcus aureus [18] = experiment: Antibacterial activity against Staphylococcus aureus ATCC 25923 at 37 degC after 24 hrs by disc diffusion method; summary of the method: as §3
Talaromyces marneffei [19] = experiment: Antifungal activity against Penicillium marneffei at 35 degC after 48 hrs; summary of the method: as §5
Klebsiella pneumoniae [20] = experiment: Antibacterial activity against Klebsiella pneumoniae ATCC 25922 at 37 degC after 24 hrs by disc diffusion method; summary of the method: as §3
Talaromyces marneffei [21] = experiment: Antifungal activity against Penicillium marneffei at 35 degC after 48 hrs by broth dilution method; summary of the method: as §1
Staphylococcus aureus [22] = experiment: Antibacterial activity against Staphylococcus aureus ATCC 25923 at 35 degC after 18 to 24 hrs; summary of the method: as §4
[23] = tested on: Trichophyton mentagrophytes; experiment: Antifungal activity against Trichophyton mentagrophytes at 37 degC after 3 to 4 days by agar dilution method; settings: in the assay text read “agar diffusion method” for “agar dilution method”; summary of the method: as §6
Escherichia coli [24] = experiment: Antibacterial activity against Escherichia coli ATCC 25922 at 37 degC after 24 hrs by disc diffusion method; summary of the method: as §3

| MIC [1] [µg/mL] | MIC (Escherichia coli [2]) [µg/mL] | MIC (Aspergillus fumigatus [8]) [µg/mL] | MIC (Staphylococcus aureus [10]) [µg/mL] | MIC (Candida albicans [12]) [µg/mL] | MIC (Pseudomonas aeruginosa [15]) [µg/mL] | MIC (Klebsiella pneumoniae [17]) [µg/mL] | MIC (Talaromyces marneffei [21]) [µg/mL] | Compound | MBC (Klebsiella pneumoniae [4]) [µg/mL] | MFC (Candida albicans [5]) [µg/mL] | inhibition zone (IZ) (Aspergillus fumigatus [6]) [mm] | MFC (Aspergillus fumigatus [7]) [µg/mL] | MBC (Pseudomonas aeruginosa [13]) [µg/mL] | MBC (Escherichia coli [14]) [µg/mL] | MFC [16] [µg/mL] | inhibition zone (IZ) (Staphylococcus aureus [18]) [mm] | MFC (Talaromyces marneffei [19]) [µg/mL] | inhibition zone (IZ) (Klebsiella pneumoniae [20]) [mm] | MBC (Staphylococcus aureus [22]) [µg/mL] | inhibition zone (IZ) (Escherichia coli [24]) [mm] | further results |
| --- | --- | --- | --- | --- | --- | --- | --- | --- | --- | --- | --- | --- | --- | --- | --- | --- | --- | --- | --- | --- | --- |
| 12.5 (≈ 33.5 µM) | 6.25 (≈ 16.7 µM) | 6.25 (≈ 16.7 µM) | 12.5 (≈ 33.5 µM) | 25 (≈ 66.9 µM) | 12.5 (≈ 33.5 µM) | 25 (≈ 66.9 µM) | > 100 | Fc1cc(-c2nnc(COc3ccccc3Cl)o2)c(Cl)cc1Cl | 50 (≈ 134 µM) | 50 (≈ 134 µM) | 19 | 12.5 (≈ 33.5 µM) | 25 (≈ 66.9 µM) | 12.5 (≈ 33.5 µM) | 50 (≈ 134 µM) | 15 | > 100 | 12 | 50 (≈ 134 µM) | 18 | inhibition zone (IZ) (Pseudomonas aeruginosa [3]): 15 mm; inhibition zone (IZ) (Candida albicans [9]): 10 mm; Activity (Talaromyces marneffei [11]): >100 µg/mL; inhibition zone (IZ) [23]: 12 mm |
| 6.25 (≈ 16.1 µM) | 6.25 (≈ 16.1 µM) | 6.25 (≈ 16.1 µM) | 6.25 (≈ 16.1 µM) | 6.25 (≈ 16.1 µM) | 6.25 (≈ 16.1 µM) | 6.25 (≈ 16.1 µM) | 6.25 (≈ 16.1 µM) | Cc1cc(Cl)ccc1OCc1nnc(-c2cc(F)c(Cl)cc2Cl)o1 | 6.25 (≈ 16.1 µM) | 6.25 (≈ 16.1 µM) | 25 | 6.25 (≈ 16.1 µM) | 6.25 (≈ 16.1 µM) | 12.5 (≈ 32.2 µM) | 25 (≈ 64.5 µM) | 20 | 6.25 (≈ 16.1 µM) | 19 | 6.25 (≈ 16.1 µM) | 24 | inhibition zone (IZ) (Pseudomonas aeruginosa [3]): 29 mm; inhibition zone (IZ) (Candida albicans [9]): 28 mm; inhibition zone (IZ) (Talaromyces marneffei [11]): 19 mm; inhibition zone (IZ) [23]: 22 mm |
| > 100 | 12.5 (≈ 32.2 µM) | 25 (≈ 64.5 µM) | 25 (≈ 64.5 µM) | > 100 | > 100 | > 100 | 25 (≈ 64.5 µM) | Cc1cc(OCc2nnc(-c3cc(F)c(Cl)cc3Cl)o2)ccc1Cl | > 100 | > 100 | 8 | 50 (≈ 129 µM) | > 100 | 100 (≈ 258 µM) | > 100 | 10 | 50 (≈ 129 µM) | 12 | 50 (≈ 129 µM) | 15 | Activity (Pseudomonas aeruginosa [3]): >100 µg/mL; Activity (Candida albicans [9]; in the assay text read “agar diffusion method” for “agar dilution method”): >100 µg/mL; inhibition zone (IZ) (Talaromyces marneffei [11]): 10 mm; Activity [23]: >100 µg/mL |
| > 100 | 6.25 (≈ 17.7 µM) | 25 (≈ 70.8 µM) | 6.25 (≈ 17.7 µM) | 12.5 (≈ 35.4 µM) | 6.25 (≈ 17.7 µM) | 12.5 (≈ 35.4 µM) | 25 (≈ 70.8 µM) | Cc1ccccc1OCc1nnc(-c2cc(F)c(Cl)cc2Cl)o1 | 50 (≈ 142 µM) | 25 (≈ 70.8 µM) | 10 | 100 (≈ 283 µM) | 6.25 (≈ 17.7 µM) | 25 (≈ 70.8 µM) | > 100 | 19 | 100 (≈ 283 µM) | 16 | 25 (≈ 70.8 µM) | 27 | inhibition zone (IZ) (Pseudomonas aeruginosa [3]): 28 mm; inhibition zone (IZ) (Candida albicans [9]): 15 mm; inhibition zone (IZ) (Talaromyces marneffei [11]): 8 mm; Activity [23]: >100 µg/mL |

— ChEMBL document CHEMBL1149771, “Antimicrobial studies of 2,4-dichloro-5-fluorophenyl containing oxadiazoles” (2008)
